The record followed here is ChEMBL document CHEMBL3826910, “Discovery of 3-(5'-Substituted)-Benzimidazole-5-(1-(3,5-dichloropyridin-4-yl)ethoxy)-1H-indazoles as Potent Fibroblast Growth Factor Receptor Inhibitors: Design, Synthesis, and Biological Evaluation” (J Med Chem, 2016).

Data set [1] deals with Vascular endothelial growth factor receptor 2 (Homo sapiens, UniProt P35968). The experiment in a line: Inhibition of recombinant human VEGFR2 using poly (Glu, Tyr) 4:1 as substrate after 60 mins by ELISA.
Sequence of Vascular endothelial growth factor receptor 2 (P35968 whole entry): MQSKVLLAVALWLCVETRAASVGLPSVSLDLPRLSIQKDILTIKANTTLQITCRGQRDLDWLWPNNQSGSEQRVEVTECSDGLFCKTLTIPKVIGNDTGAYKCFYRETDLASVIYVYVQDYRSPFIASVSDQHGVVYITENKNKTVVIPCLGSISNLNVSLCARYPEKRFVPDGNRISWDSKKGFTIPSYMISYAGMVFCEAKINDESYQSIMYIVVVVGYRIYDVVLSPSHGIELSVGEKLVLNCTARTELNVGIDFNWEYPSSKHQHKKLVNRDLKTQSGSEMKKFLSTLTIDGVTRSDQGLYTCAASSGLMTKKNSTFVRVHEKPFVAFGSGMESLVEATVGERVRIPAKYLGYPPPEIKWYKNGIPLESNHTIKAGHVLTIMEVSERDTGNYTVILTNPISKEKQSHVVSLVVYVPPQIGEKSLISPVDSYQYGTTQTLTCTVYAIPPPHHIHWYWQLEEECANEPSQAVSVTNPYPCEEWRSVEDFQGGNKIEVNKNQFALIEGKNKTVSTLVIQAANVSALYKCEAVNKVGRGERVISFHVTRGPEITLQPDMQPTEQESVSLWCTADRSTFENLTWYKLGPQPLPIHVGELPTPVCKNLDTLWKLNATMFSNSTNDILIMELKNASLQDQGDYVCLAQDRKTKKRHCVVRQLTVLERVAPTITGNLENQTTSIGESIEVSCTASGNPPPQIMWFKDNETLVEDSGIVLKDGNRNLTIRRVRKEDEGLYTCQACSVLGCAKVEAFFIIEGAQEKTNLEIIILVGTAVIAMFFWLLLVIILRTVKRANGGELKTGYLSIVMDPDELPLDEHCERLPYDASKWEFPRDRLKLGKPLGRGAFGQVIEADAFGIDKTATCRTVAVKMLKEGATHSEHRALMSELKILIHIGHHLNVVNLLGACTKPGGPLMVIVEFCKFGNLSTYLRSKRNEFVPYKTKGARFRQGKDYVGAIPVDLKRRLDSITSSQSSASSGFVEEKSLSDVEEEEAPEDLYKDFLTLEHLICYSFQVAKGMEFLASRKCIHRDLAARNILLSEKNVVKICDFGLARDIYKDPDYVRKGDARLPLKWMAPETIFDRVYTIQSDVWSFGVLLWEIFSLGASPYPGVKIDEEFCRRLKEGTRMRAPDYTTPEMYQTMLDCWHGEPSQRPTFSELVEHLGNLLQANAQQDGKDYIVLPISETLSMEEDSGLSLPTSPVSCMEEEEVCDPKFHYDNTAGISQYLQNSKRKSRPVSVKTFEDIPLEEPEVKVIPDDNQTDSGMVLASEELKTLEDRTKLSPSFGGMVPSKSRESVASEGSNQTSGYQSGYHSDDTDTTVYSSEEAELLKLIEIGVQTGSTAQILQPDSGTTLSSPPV
Data set [2] in a line: Cmax in Sprague-Dawley rat at 1 mg/kg, iv. It counts as ADME, organism-based. More on the design: dose 1 mg/kg, route intravenous. The settings on record: in vivo.
Data set [3] is described as follows: Cmax in Sprague-Dawley rat at 5 mg/kg, po. It counts as ADME, organism-based. More on the design: dose 5 mg/kg, route oral. The settings on record: in vivo. An outline of the steps: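 Male SD rats (n = 3) dosed orally by gavage at 5 mg/kg as a suspension in 0.5% CMC-Na. Quantified by LC-MS/MS. An IV arm (1 mg/kg) was run in parallel.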
Data set [4] can be described thus: AUC (0 to infinity) in Sprague-Dawley rat at 1 mg/kg, iv. It counts as ADME, organism-based. Also on record: dose 1 mg/kg, time infinity, route intravenous. The settings on record: in vivo.
A short description of data set [5]: Volume of distribution at steady state in Sprague-Dawley rat at 1 mg/kg, iv. It counts as ADME, organism-based. The settings on record: in vivo, read-out: Vdss.
Data set [6] deals with T1, Fibroblast growth factor receptor 2 (Homo sapiens, UniProt P21802). As to the kind of experiment: Inhibition of recombinant human FGFR2 using poly (Glu, Tyr) 4:1 as substrate after 60 mins by ELISA. Put shortly: (§1)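 Purified recombinant kinases tested by ELISA on plates pre-coated with 20 µg/mL poly(Glu,Tyr) 4:1. Reaction run 60 min at 37 °C. Read-out: PY99 anti-phosphotyrosine antibody, HRP anti-mouse IgG and o-phenylenediamine/H2O2, with A490 measured. IC50 from inhibition curves, two independent experiments.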
Target sequence in this assay (P21802 whole entry): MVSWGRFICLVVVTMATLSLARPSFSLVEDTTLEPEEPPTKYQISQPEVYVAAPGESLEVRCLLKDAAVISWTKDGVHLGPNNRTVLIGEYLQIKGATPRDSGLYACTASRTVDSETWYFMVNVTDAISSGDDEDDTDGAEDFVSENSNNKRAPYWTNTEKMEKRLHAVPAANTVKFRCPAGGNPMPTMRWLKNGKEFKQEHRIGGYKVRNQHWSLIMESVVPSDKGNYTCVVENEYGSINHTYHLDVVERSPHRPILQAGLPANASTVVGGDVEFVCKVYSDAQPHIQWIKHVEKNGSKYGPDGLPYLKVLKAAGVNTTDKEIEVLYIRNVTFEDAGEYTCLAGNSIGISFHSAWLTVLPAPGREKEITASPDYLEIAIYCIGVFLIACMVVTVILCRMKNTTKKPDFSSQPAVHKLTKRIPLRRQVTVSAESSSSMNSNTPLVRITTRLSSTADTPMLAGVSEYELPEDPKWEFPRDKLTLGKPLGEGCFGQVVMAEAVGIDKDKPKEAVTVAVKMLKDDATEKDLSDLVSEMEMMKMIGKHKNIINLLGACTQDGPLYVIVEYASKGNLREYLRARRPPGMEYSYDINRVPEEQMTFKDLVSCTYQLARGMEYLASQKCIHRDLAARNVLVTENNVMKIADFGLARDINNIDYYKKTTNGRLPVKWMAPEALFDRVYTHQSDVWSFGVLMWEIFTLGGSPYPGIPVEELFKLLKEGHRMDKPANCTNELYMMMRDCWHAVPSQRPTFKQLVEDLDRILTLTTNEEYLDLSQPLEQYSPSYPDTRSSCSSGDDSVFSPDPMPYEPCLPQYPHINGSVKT

Data set [7] has as its target Fibroblast growth factor receptor 4 (Homo sapiens, UniProt P22455). As to the kind of experiment: Inhibition of recombinant human FGFR4 using poly (Glu, Tyr) 4:1 as substrate after 60 mins by ELISA. Put shortly: as §1
The target of data set [8] is Receptor tyrosine-protein kinase erbB-2 (Homo sapiens, UniProt P04626). As to the kind of experiment: Inhibition of recombinant human ErbB2 using poly (Glu, Tyr) 4:1 as substrate after 60 mins by ELISA. An outline of the steps: as §1
The target in data set [9] is Platelet-derived growth factor receptor beta (Homo sapiens, UniProt P09619). The experiment in a line: Inhibition of recombinant human PDGFRbeta using poly (Glu, Tyr) 4:1 as substrate after 60 mins by ELISA. Put shortly: as §1
Sequence of Platelet-derived growth factor receptor beta (P09619 whole entry): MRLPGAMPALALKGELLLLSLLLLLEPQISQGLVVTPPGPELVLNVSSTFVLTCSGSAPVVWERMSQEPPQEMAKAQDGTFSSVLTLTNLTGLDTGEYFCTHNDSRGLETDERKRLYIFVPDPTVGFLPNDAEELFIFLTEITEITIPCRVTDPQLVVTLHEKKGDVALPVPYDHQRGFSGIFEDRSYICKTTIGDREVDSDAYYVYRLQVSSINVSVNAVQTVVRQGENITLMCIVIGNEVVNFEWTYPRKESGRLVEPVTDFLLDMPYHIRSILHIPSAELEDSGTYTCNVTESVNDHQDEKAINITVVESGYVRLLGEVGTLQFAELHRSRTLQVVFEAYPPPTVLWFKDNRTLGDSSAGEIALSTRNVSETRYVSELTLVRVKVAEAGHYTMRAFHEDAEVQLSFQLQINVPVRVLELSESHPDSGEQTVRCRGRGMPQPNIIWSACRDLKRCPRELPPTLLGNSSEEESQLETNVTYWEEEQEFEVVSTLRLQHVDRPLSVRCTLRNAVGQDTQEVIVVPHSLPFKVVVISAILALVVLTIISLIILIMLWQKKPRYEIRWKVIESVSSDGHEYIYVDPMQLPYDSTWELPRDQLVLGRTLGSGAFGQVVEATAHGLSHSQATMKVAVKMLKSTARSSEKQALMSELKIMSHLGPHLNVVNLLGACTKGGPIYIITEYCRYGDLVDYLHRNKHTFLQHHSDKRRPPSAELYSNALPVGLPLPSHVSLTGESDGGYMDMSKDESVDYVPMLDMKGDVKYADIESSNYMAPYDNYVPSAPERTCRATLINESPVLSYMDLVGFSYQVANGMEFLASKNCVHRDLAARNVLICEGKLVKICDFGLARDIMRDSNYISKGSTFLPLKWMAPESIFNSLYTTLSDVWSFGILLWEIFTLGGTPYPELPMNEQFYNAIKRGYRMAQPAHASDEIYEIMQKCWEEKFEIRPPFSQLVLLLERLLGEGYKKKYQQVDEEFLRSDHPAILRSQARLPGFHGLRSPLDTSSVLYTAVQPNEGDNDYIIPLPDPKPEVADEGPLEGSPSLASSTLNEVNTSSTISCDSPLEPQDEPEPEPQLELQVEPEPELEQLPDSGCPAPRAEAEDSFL
Data set [10] addresses Vascular endothelial growth factor receptor 1 (Homo sapiens, UniProt P17948). The experiment in a line: Inhibition of recombinant human Flt1 using poly (Glu, Tyr) 4:1 as substrate after 60 mins by ELISA. An outline of the steps:
as §1

The target of data set [11] is Proto-oncogene tyrosine-protein kinase receptor Ret (Homo sapiens, UniProt P07949). As to the kind of experiment: Inhibition of recombinant human RET using poly (Glu, Tyr) 4:1 as substrate after 60 mins by ELISA. An outline of the steps: as §1
The target in data set [12] is Proto-oncogene tyrosine-protein kinase Src (Homo sapiens, UniProt P12931). The experiment in a line: Inhibition of recombinant human c-Src using poly (Glu, Tyr) 4:1 as substrate after 60 mins by ELISA. An outline of the steps: as §1
The target in data set [13] is Bcr/Abl fusion protein (Homo sapiens, UniProt P00519). The experiment in a line: Inhibition of recombinant human Bcr-Abl using poly (Glu, Tyr) 4:1 as substrate after 60 mins by ELISA. It counts as protein assay. Put shortly: as §1
Data set [14] addresses Ephrin type-A receptor 2 (Homo sapiens, UniProt P29317). As to the kind of experiment: Inhibition of recombinant human EPHA2 using poly (Glu, Tyr) 4:1 as substrate after 60 mins by ELISA. Put shortly:
as §1

Data set [15] addresses T2, Fibroblast growth factor receptor 1 (Homo sapiens, UniProt P11362). The experiment in a line: Inhibition of FGFR1 in human KG1 cells assessed as reduction of PLCgamma phosphorylation at 0.1 to 10 nM after 2 hrs by Western blot method. The settings on record: KG-1. It counts as cell-based. An outline of the steps: (§2)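 KG-1 cells treated at indicated concentrations for 2 h, then lysed in 1× SDS sample buffer. Lysates run on 10% SDS-PAGE, transferred to nitrocellulose, and probed for phospho-FGFR, PLCγ and Erk. Detection by enhanced chemiluminescence.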

The target in data set [16] is T2, Fibroblast growth factor receptor 1. The experiment in a line: Inhibition of FGFR1 in human KG1 cells assessed as reduction of ERK phosphorylation at 0.1 to 10 nM after 2 hrs by Western blot method. It counts as cell-based. The settings on record: KG-1. Put shortly: as §2
Data set [17] has as its target T1, Fibroblast growth factor receptor 2. As to the kind of experiment: Inhibition of FGFR2 phosphorylation in human SNU15 cells at 0.1 to 10 nM after 2 hrs by Western blot method. It counts as cell-based.
Target sequence in this assay (P21802 22-821 limits assumed): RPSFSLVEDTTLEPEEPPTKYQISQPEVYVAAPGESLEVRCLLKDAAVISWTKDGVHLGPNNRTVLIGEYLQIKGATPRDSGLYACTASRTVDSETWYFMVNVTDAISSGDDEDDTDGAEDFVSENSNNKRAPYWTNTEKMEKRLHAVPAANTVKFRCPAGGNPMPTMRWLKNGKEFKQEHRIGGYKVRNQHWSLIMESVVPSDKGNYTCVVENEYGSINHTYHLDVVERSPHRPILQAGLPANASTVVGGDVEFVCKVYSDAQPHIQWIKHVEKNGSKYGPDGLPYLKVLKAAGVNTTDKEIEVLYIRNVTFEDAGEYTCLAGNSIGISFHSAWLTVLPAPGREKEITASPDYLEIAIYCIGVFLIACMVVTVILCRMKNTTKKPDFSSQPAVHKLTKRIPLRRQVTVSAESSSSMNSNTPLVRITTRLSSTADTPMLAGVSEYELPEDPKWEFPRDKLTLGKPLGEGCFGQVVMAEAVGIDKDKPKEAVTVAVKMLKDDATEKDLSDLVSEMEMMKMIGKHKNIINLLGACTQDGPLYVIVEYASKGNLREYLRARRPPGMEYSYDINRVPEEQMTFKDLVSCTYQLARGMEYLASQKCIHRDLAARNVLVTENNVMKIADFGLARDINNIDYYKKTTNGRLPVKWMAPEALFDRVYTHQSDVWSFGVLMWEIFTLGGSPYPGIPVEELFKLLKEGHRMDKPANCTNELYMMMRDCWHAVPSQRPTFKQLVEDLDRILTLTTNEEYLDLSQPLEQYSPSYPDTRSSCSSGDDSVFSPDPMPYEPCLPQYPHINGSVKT

The source made the active and inactive calls. The rule behind the calls is not given here.

T2 sequence (P11362 22-822 limits assumed): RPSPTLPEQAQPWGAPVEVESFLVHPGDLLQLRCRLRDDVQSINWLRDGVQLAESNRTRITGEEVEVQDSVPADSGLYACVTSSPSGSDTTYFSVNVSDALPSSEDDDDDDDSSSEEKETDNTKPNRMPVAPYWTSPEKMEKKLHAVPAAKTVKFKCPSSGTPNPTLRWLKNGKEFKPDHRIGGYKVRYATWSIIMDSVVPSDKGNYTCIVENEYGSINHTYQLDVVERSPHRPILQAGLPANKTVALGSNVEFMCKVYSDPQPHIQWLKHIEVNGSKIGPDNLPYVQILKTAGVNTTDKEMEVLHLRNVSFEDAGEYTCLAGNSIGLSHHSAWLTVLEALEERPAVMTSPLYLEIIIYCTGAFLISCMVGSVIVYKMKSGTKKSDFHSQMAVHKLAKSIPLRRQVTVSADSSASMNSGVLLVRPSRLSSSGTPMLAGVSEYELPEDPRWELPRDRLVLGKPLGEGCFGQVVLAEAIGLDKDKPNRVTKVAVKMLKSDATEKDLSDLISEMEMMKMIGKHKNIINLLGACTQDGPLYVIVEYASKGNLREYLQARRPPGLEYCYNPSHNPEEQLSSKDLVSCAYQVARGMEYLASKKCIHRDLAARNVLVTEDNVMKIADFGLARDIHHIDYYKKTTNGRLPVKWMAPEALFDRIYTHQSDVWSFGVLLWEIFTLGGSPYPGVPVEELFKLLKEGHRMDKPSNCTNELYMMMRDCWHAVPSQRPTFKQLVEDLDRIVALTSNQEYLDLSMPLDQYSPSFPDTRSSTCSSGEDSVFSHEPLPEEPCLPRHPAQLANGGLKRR

`C[C@@H](Oc1ccc2[nH]nc(-c3nc4cc(N5CCN(C)CC5)ccc4[nH]3)c2c1)c1c(Cl)cncc1Cl`: the IC50 in data set [1] was 7.5 nM; in data set [6] it was 2 nM; in data set [7], 6.1 nM; in [8], more than 1000 nM; in [9], more than 1000 nM; in [10], more than 100 nM. The IC50 in data set [11], in data set [12], in data set [13] and in data set [14] was more than 100 nM throughout. In addition, the Cmax in data set [2] is 300 ng/mL; in [3], 97.2 ng/mL. This compound showed an AUC(0-inf) in data set [4] of 485 ng·h/mL. The Vd in data set [5] worked out at 5.8 L/kg. Moreover, the inhibition result in [15], in [16] and in data set [17] was “Active” throughout.
